Measured values taken from article PMC9476207 (ACS Omega, 2022).

How the values were obtained:
MOLT-4 = experiment: NCI-60 single-dose antiproliferative screen; assay type: cell-based; conditions: Homo sapiens, MOLT-4, 48 h, read-out: growth percent
Outline: (§1)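 NCI-60 protocol. Lines were grown in RPMI 1640 with 5% FBS and 2 mM L-glutamine, plated and incubated 24 h at 37 °C; time-zero plates were TCA-fixed. The test compound was dissolved in DMSO, diluted in medium with 50 μg/mL gentamicin and given once at a final 10^-5 M (DMSO control) for 48 h. Cells were fixed with cold TCA (1 h, 4 °C) and stained with 0.4% SRB in 1% acetic acid for 10 min. Dye was dissolved in 10 mM Trizma base and read at 515 nm. Growth percent was calculated from time-zero, test and control ODs.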

EKVX = experiment: NCI-60 single-dose antiproliferative screen; assay type: cell-based; conditions: Homo sapiens, 48 h, read-out: growth percent
Outline: as §1

HOP-92 = experiment: NCI-60 single-dose antiproliferative screen; assay type: cell-based; conditions: Homo sapiens, HOP-92, 48 h, read-out: growth percent
Outline: as §1

NCI-H322M = experiment: NCI-60 single-dose antiproliferative screen; assay type: cell-based; conditions: Homo sapiens, 48 h, read-out: growth percent
Outline: as §1

NCI-H460 = experiment: NCI-60 single-dose antiproliferative screen; assay type: cell-based; conditions: Homo sapiens, NCI-H460, 48 h, read-out: growth percent
Outline: as §1

HCT-15 = experiment: NCI-60 single-dose antiproliferative screen; assay type: cell-based; conditions: Homo sapiens, HCT-15, 48 h, read-out: growth percent
Outline: as §1

HT29 = experiment: NCI-60 single-dose antiproliferative screen; assay type: cell-based; conditions: Homo sapiens, HT-29, 48 h, read-out: growth percent
Outline: as §1

SF-295 = experiment: NCI-60 single-dose antiproliferative screen; assay type: cell-based; conditions: Homo sapiens, SF-295, 48 h, read-out: growth percent
Outline: as §1

SNB-19 = experiment: NCI-60 single-dose antiproliferative screen; assay type: cell-based; conditions: Homo sapiens, SNB-19, 48 h, read-out: growth percent
Outline: (§2)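 Cells grown in RPMI 1640 with 5% FBS and 2 mM L-glutamine, plated and held 24 h at 37 °C; time-zero plates TCA-fixed. DMSO stocks were diluted in gentamicin-containing medium to a final 10^-5 M, with a DMSO-only control. Exposure 48 h, 5% CO2. Adherent cells TCA-fixed 1 h at 4 °C, stained with 0.4% SRB, solubilised in 10 mM Trizma base, read at 515 nm. Growth percent derived from ODtzero, ODtest and ODctrl.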

U251 = experiment: NCI-60 single-dose antiproliferative screen; assay type: cell-based; conditions: Homo sapiens, U-251, 48 h, read-out: growth percent
Outline: as §2

LOX IMVI = experiment: NCI-60 single-dose antiproliferative screen; assay type: cell-based; conditions: Homo sapiens, 48 h, read-out: growth percent
Outline: as §1

IGROV1 = experiment: NCI-60 single-dose antiproliferative screen; assay type: cell-based; conditions: Homo sapiens, IGROV-1, 48 h, read-out: growth percent
Outline: as §1

OVCAR-3 = experiment: NCI-60 single-dose antiproliferative screen; assay type: cell-based; conditions: Homo sapiens, OVCAR-3, 48 h, read-out: growth percent
Outline: as §1

786-0 = experiment: NCI-60 single-dose antiproliferative screen; assay type: cell-based; conditions: Homo sapiens, 786-0, 48 h, read-out: growth percent
Outline: as §1

UO-31 = experiment: NCI-60 single-dose antiproliferative screen; assay type: cell-based; conditions: Homo sapiens, UO-31, 48 h, read-out: growth percent
Outline: as §2

MCF-7 = experiment: NCI-60 single-dose antiproliferative screen; assay type: cell-based; conditions: Homo sapiens, MCF7, 48 h, read-out: growth percent
Outline: as §1

MDA-MB-231 ATCC = experiment: NCI-60 single-dose antiproliferative screen; assay type: cell-based; conditions: Homo sapiens, MDA-MB-231, 48 h, read-out: growth percent
Outline: as §1

BT-549 = experiment: NCI-60 single-dose antiproliferative screen; assay type: cell-based; conditions: Homo sapiens, BT-549, 48 h, read-out: growth percent
Outline: as §1

MDA-MB-468 = experiment: NCI-60 single-dose antiproliferative screen; assay type: cell-based; conditions: Homo sapiens, MDA-MB-468, 48 h, read-out: growth percent
Outline: as §1

NCI-H460 cells [1] = experiment: Wound healing assay; assay type: cell-based, human
NCI-H460 cells [2] = experiment: Colony-forming ability; assay type: cell-based, human
ACHN = experiment: NCI-60 single-dose antiproliferative screen; assay type: cell-based; conditions: Homo sapiens, 48 h, read-out: growth percent
Outline: as §1

HL-60(TB) = experiment: NCI-60 single-dose antiproliferative screen; assay type: cell-based; conditions: Homo sapiens, HL-60, 48 h, read-out: growth percent
A498 = experiment: NCI-60 single-dose antiproliferative screen; assay type: cell-based; conditions: Homo sapiens, A498, 48 h, read-out: growth percent
Outline: as §1

Compound	activity at 10 µM (MOLT-4)	activity at 10 µM (EKVX)	activity at 10 µM (HOP-92)	activity at 10 µM (NCI-H322M)	activity at 10 µM (NCI-H460)	activity at 10 µM (HCT-15)	activity at 10 µM (HT29)	activity at 10 µM (SF-295)	activity at 10 µM (SNB-19)	activity at 10 µM (U251)	activity at 10 µM (LOX IMVI)	activity at 10 µM (IGROV1)	activity at 10 µM (OVCAR-3)	activity at 10 µM (786-0)	activity at 10 µM (UO-31)	activity at 10 µM (MCF-7)	activity at 10 µM (MDA-MB-231 ATCC)	activity at 10 µM (BT-549)	activity at 10 µM (MDA-MB-468)	activity at 10 µM (ACHN)	other results
COc1cc(CNC(=O)CCCC/C=C/C(C)C)ccc1OCc1cn(-c2ccc(C#N)cc2)nn1 [14j, (E)-N-(4-((1-(4-Cyanophenyl)-1H-1,2,3-triazol-4-yl)methoxy)-3-methoxybenzyl)-8-methylnon-6-enamide]	88.4%	90.8%	80.5%	95.3%	93%	83.5%	95.6%	102%	81.9%	91.2%	78.2%	100%	109%	91.7%	112%	103%	90.8%	91.2%	74.9%	–	migration capacity (wound healing) (NCI-H460 cells [1]): moderate wound healing; colony-forming ability (NCI-H460 cells [2]): inhibited the colony-forming ability
COc1cc(CNC(=O)C[C@H](C)CCC=C(C)C)ccc1OCc1cn(-c2ccc(Cl)cc2)nn1 [18b, (R)-N-(4-((1-(4-Chlorophenyl)-1H-1,2,3-triazol-4-yl)methoxy)-3-methoxybenzyl)-3,7-dimethyloct-6-enamide]	71.7%	75.3%	53%	83.5%	65%	65.3%	79.6%	55.5%	78.6%	57.7%	59.7%	80.2%	82.3%	84.3%	62.5%	51.6%	59.6%	87.4%	41.3%	44.8%	activity at 10 µM (HL-60(TB)): 87.8%; activity at 10 µM (A498): 98.9%
COc1cc(CNC(=O)CCCC/C=C/C(C)C)ccc1OCc1cn(-c2ccc(C)cc2)nn1 [14n, (E)-N-(3-Methoxy-4-((1-(p-tolyl)-1H-1,2,3-triazol-4-yl)methoxy)benzyl)-8-methylnon-6-enamide]	83.5%	84.8%	83.5%	89.4%	93.2%	104%	100%	98.9%	77.9%	81.7%	85.1%	98.5%	91.8%	99.6%	75.8%	96.3%	72.2%	105%	92.4%	72%	–
COc1cc(CNC(=O)CCCC/C=C/C(C)C)ccc1OCc1cn(-c2ccc(F)cc2)nn1 [14h, (E)-N-(4-((1-(4-Fluorophenyl)-1H-1,2,3-triazol-4-yl)methoxy)-3-methoxybenzyl)-8-methylnon-6-enamide]	82.6%	72.7%	66.2%	91.8%	75.7%	89.6%	106%	90.5%	81.3%	83.9%	84.2%	97%	96.4%	83.7%	86%	89.3%	69.1%	91%	68.2%	81.2%	–
